{
  "source": "ChEMBL document CHEMBL1156389",
  "about": "“Aglacins A-D, first representatives of a new class of aryltetralin cyclic ether lignans from Aglaia cordata” (J Nat Prod, 2001)",
  "key": {"HL-60": {"tested_on": "HL-60", "test": "Cytotoxicity against human HL60 cells at 2 mg/mL to 10 ng/mL by MTT assay", "assay_type": "functional, cell-based", "summary_of_the_method": "(§1)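 Antiproliferative MTT assay on the human leukemia line HL-60, the human carcinoma line HELA and the KB line. Compounds were tested over 2 mg/mL to 10 ng/mL, in triplicate.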"}, "HeLa": {"tested_on": "HeLa", "test": "Cytotoxicity against human HeLa cells at 2 mg/mL to 10 ng/mL by MTT assay", "assay_type": "functional, cell-based", "summary_of_the_method": "as §1"}},
  "note": "Calls of active or inactive are those of the source. The calls are words filed in the database; no cut-off is given here.",
  "data": [
    {"smiles": "COc1cc([C@@H]2c3c(cc(OC)c(OC)c3OC)C[C@@H]3COC[C@H]32)cc(OC)c1OC", "values": [
      {"measurement": "Activity", "setting": "HL-60", "result": "inactive"},
      {"measurement": "Activity", "setting": "HeLa", "result": "inactive"}
    ]},
    {"smiles": "COc1cc([C@@H]2c3c(cc(OC)c(OC)c3OC)[C@H](OC(C)=O)[C@@H]3COC[C@@H]23)cc(OC)c1OC", "values": [
      {"measurement": "Activity", "setting": "HL-60", "result": "inactive"},
      {"measurement": "Activity", "setting": "HeLa", "result": "inactive"}
    ]},
    {"smiles": "COc1ccc([C@@H]2c3c(cc(OC)c(OC)c3OC)C[C@@H]3COC[C@H]32)cc1OC", "values": [
      {"measurement": "Activity", "setting": "HL-60", "result": "inactive"},
      {"measurement": "Activity", "setting": "HeLa", "result": "inactive"}
    ]},
    {"smiles": "COc1cc([C@H]2c3c(cc(OC)c(OC)c3OC)C(=O)[C@@H]3COC[C@@H]23)cc(OC)c1OC", "values": [
      {"measurement": "Activity", "setting": "HL-60", "result": "inactive"},
      {"measurement": "Activity", "setting": "HeLa", "result": "inactive"}
    ]}
  ]
}
